Common to all, as to assay type: functional
The species named for test [1] is Cavia porcellus. In words: Dose that protects 50% of guinea pig from collapse was determined in guinea pig anaphylaxis assay. As to conditions: read-out: PD50. Put shortly:
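Guinea pigs dosed by gavage (10 mL/kg) with compound in 0.5% Tween 80/water; reference theophylline 100 mg/kg po. At 1–24 h, exposed in chamber to aerosolized 1% (w/v) egg albumin at 10 L air/min for up to 5 min; protected if no collapse within 5 min. PD50 by Litchfield and Wilcoxon.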

For test [2], the system named is Rattus norvegicus. Briefly: Percent change in volume of foot edema of test compound to that of positive control was determined at a dose of 10 mg/kg in rat; -48/-68.
Test [3] concerns Rattus norvegicus. In words: Percent change in volume of foot edema of test compound to that of positive control was determined at a dose of 3.16 mg/kg in rat; -13/-68.
The subject of test [4] is Rattus norvegicus. Briefly: Percent change in volume of foot edema of test compound to that of positive control was determined at a dose of 31.6 mg/kg in rat; -78/-78.
The test system of test [5] is Rattus norvegicus. In words: Percent change in volume of foot edema of test compound to that of positive control was determined at a dose of 10 mg/kg in rat; -2/-65.
The test system of test [6] is Rattus norvegicus. In words: Percent change in volume of foot edema of test compound to that of positive control was determined at a dose of 31.6 mg/kg in rat; -59/-83.
Test [7] concerns Rattus norvegicus. Briefly: Percent change in volume of foot edema of test compound to that of positive control was determined at a dose of 10 mg/kg in rat; +22/-73.
Test [8] has as its system Rattus norvegicus. Briefly: Percent change in volume of foot edema of test compound to that of positive control was determined at a dose of 31.6 mg/kg in rat; -85/-78.

`Cl.Cl.OC(CCN1CCN(c2ccccn2)CC1)COc1ccc(Cl)cc1` (stereo not drawn): the ED50 in test [1] came to 10.2 mg/kg. Moreover, the PFA is on record as -48 in test [2], -13 in test [3] and -78 in test [4].
In the case of `OC(CCN1CCN(c2ccc(Br)cc2)CC1)COc1ccccc1` (stereo not drawn), the PFA in test [5] is recorded as -2; in test [6], -59.
As to `OC(CCN1CCN(c2cccc(Cl)c2)CC1)COc1ccccc1` (stereo not drawn), the PFA is 22 in test [7] and -85 in test [8].

These data come from ChEMBL document CHEMBL1124808, “The synthesis and antiallergy activity of 1-(aryloxy)-4-(4-arylpiperazinyl)-2-butanol derivatives” (1990).
